Test results reported in ChEMBL document CHEMBL2021876, “New pyridobenzoxazepine derivatives derived from 5-(4-methylpiperazin-1-yl)-8-chloro-pyrido[2,3-b][1,5]benzoxazepine (JL13): chemical synthesis and pharmacological evaluation” (J Med Chem, 2012).

Assays:
Caudate-putamen [1] = assay: In vivo displacement of [3H]8-OH-DPAT from 5HT1A receptor in Sprague-Dawley rat medial part of caudate putamen at 13.75 mg/kg, ip qd for 28 days by autoradiography relative to control; assay type: functional; settings: route intraperitoneal
Summary of the method: (§1)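 Male Sprague-Dawley rats (200−225 g, N = 8/group) dosed ip once daily for 28 days, vehicle controls, decapitated; 10 μm frozen coronal sections. Preincubation 1 h RT in 50 mM Tris-HCl pH 7.6, 0.1% ascorbic acid, 4 mM CaCl2, 10 μM pargyline; then 1 h RT with 2.0 nM [3H]8-OH-DPAT. Nonspecific: 1 μM 5-HT. Saturating conditions; binding in fmol/mg tissue, % of control, mean ± SEM.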

[2] = In vivo displacement of [3H]Ketanserin from 5HT2A receptor in Sprague-Dawley rat entorhinal cortex at 13.75 mg/kg, ip qd for 28 days by autoradiography relative to control; assay type: functional; settings: route intraperitoneal
Summary of the method: (§2)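 Rats (male Sprague-Dawley, N = 8/group) given daily ip injections for 28 days versus vehicle. Brain sections preincubated 1 h RT in 50 mM Tris-HCl pH 7.7, then 1 h RT with 3.0 nM [3H]ketanserin plus 1 μM prazosin and 100 nM tetrabenazine. Nonspecific: 1 μM methysergide. Washes 2 × 30 min ice-cold. Readout fmol/mg tissue as % of control, mean ± SEM.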

[3] = In vivo displacement of [3H]Nemonapride from dopamine D4 receptor in Sprague-Dawley rat nucleus accumbens at 13.75 mg/kg, ip qd for 28 days by autoradiography relative to control; assay type: functional; settings: route intraperitoneal
Hippocampus [4] = assay: In vivo displacement of [3H]8-OH-DPAT from 5HT1A receptor in Sprague-Dawley rat hippocampus CA1 region at 13.75 mg/kg, ip qd for 28 days by autoradiography relative to control; assay type: functional; settings: route intraperitoneal; summary of the method: as §1
Hippocampus [5] = assay: In vivo displacement of [3H]Ketanserin from 5HT2A receptor in Sprague-Dawley rat hippocampus CA1 region at 13.75 mg/kg, ip qd for 28 days by autoradiography relative to control; assay type: functional; settings: route intraperitoneal; summary of the method: as §2
[6] = In vivo displacement of [3H]SCH-23390 from dopamine D1 receptor in Sprague-Dawley rat dorsolateral frontal cortex at 13.75 mg/kg, ip qd for 28 days by autoradiography relative to control; assay type: functional; settings: route intraperitoneal
Summary of the method: (§3)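 Forebrain sections from male Sprague-Dawley rats (N = 8/group) after 28 days of daily ip injections versus vehicle. Incubation 1 h RT in 50 mM Tris-HCl pH 7.4, 120 mM NaCl, 5 mM KCl, 2 mM CaCl2, 1 mM MgCl2 with 1 nM [3H]SCH-23390 and 100 nM ketanserin. Nonspecific: 1 μM cis-flupenthixol. Saturating conditions; fmol/mg tissue, % of control.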

Hippocampus [7] = assay: In vivo displacement of [3H]8-OH-DPAT from 5HT1A receptor in Sprague-Dawley rat hippocampus CA3 region at 13.75 mg/kg, ip qd for 28 days by autoradiography relative to control; assay type: functional; settings: route intraperitoneal; summary of the method: as §1
[8] = In vivo displacement of [3H]Nemonapride from dopamine D4 receptor in Sprague-Dawley rat entorhinal cortex at 13.75 mg/kg, ip qd for 28 days by autoradiography relative to control; assay type: functional; settings: route intraperitoneal
Caudate-putamen [9] = assay: In vivo displacement of [3H]Nemonapride from dopamine D4 receptor in Sprague-Dawley rat medial part of caudate putamen at 13.75 mg/kg, ip qd for 28 days by autoradiography relative to control; assay type: functional; settings: route intraperitoneal
Caudate-putamen [10] = assay: In vivo displacement of [3H]SCH-23390 from dopamine D1 receptor in Sprague-Dawley rat lateral part of caudate putamen at 13.75 mg/kg, ip qd for 28 days by autoradiography relative to control; assay type: functional; settings: route intraperitoneal; summary of the method: as §3
[11] = target: D(2) dopamine receptor (Rattus norvegicus) (UniProt P61169); assay: In vivo displacement of [3H]Nemonapride from dopamine D2 receptor in Sprague-Dawley rat medial-prefrontal cortex at 13.75 mg/kg, ip qd for 28 days by autoradiography relative to control; assay type: functional, organism-based; set-up: dose 13.75 mg/kg
D(2) dopamine receptor (Rattus norvegicus), sequence (P61169 whole entry): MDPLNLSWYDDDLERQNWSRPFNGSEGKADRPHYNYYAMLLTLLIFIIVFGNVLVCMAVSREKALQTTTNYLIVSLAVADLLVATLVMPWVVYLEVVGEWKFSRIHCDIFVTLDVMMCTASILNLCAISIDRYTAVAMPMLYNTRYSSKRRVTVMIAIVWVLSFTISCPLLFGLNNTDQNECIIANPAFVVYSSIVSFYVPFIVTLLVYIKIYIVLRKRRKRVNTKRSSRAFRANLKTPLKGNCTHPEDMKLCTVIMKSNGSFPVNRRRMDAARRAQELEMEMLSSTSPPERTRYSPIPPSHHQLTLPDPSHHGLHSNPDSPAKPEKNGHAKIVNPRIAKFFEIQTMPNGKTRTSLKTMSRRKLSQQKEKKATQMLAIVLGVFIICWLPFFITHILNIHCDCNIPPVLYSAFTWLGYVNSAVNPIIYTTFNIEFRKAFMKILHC
Summary of the method: (§4)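 Male Sprague-Dawley rats, N = 8/group, daily ip dosing for 28 days with vehicle controls; cryostat sections (10 μm) preincubated 1 h RT. Incubation 1 h RT in 50 mM Tris-HCl pH 7.4, 120 mM NaCl, 5 mM KCl, 2 mM CaCl2, 1 mM MgCl2 with 1 nM [3H]nemonapride, 0.5 μM DTG, 0.1 μM pindolol. Nonspecific: 10 μM S(−)-sulpiride. Values fmol/mg tissue, % of control.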

[12] = target: T1, Serotonin 1a (5-HT1a) receptor/Adrenergic receptor alpha-1 (Rattus norvegicus) (UniProt P15823+P23944+P43140+P19327); assay: In vivo displacement of [3H]8-OH-DPAT from 5HT1A receptor in Sprague-Dawley rat medial-prefrontal cortex at 13.75 mg/kg, ip qd for 28 days by autoradiography relative to control; assay type: functional, organism-based; set-up: dose 13.75 mg/kg; summary of the method: as §1
Caudate-putamen [13] = assay: In vivo displacement of [3H]Nemonapride from dopamine D2 receptor in Sprague-Dawley rat medial of caudate putamen at 13.75 mg/kg, ip qd for 28 days by autoradiography relative to control; assay type: functional; settings: route intraperitoneal; summary of the method: as §4
[14] = target: D(2) dopamine receptor (Rattus norvegicus) (UniProt P61169); assay: In vivo displacement of [3H]Nemonapride from dopamine D2 receptor in Sprague-Dawley rat nucleus accumbens at 13.75 mg/kg, ip qd for 28 days by autoradiography relative to control; assay type: functional, organism-based; set-up: dose 13.75 mg/kg; summary of the method: as §4
[15] = target: T1, Serotonin 1a (5-HT1a) receptor/Adrenergic receptor alpha-1 (Rattus norvegicus); assay: In vivo displacement of [3H]8-OH-DPAT from 5HT1A receptor in Sprague-Dawley rat dorsolateral frontal cortex at 13.75 mg/kg, ip qd for 28 days by autoradiography relative to control; assay type: functional, organism-based; set-up: dose 13.75 mg/kg; summary of the method: as §1
[16] = target: T1, Serotonin 1a (5-HT1a) receptor/Adrenergic receptor alpha-1 (Rattus norvegicus); assay: In vivo displacement of [3H]8-OH-DPAT from 5HT1A receptor in Sprague-Dawley rat entorhinal cortex at 13.75 mg/kg, ip qd for 28 days by autoradiography relative to control; assay type: functional, organism-based; set-up: dose 13.75 mg/kg; summary of the method: as §1
Caudate-putamen [17] = assay: In vivo displacement of [3H]Nemonapride from dopamine D4 receptor in Sprague-Dawley rat lateral part of caudate putamen at 13.75 mg/kg, ip qd for 28 days by autoradiography relative to control; assay type: functional; settings: route intraperitoneal
Hippocampus [18] = assay: In vivo displacement of [3H]Nemonapride from dopamine D4 receptor in Sprague-Dawley rat hippocampus at 13.75 mg/kg, ip qd for 28 days by autoradiography relative to control; assay type: functional; settings: route intraperitoneal
[19] = In vivo displacement of [3H]SCH-23390 from dopamine D1 receptor in Sprague-Dawley rat entorhinal cortex at 13.75 mg/kg, ip qd for 28 days by autoradiography relative to control; assay type: functional; settings: route intraperitoneal; summary of the method: as §3
Caudate-putamen [20] = assay: In vivo displacement of [3H]SCH-23390 from dopamine D1 receptor in Sprague-Dawley rat medial part of caudate putamen at 13.75 mg/kg, ip qd for 28 days by autoradiography relative to control; assay type: functional; settings: route intraperitoneal; summary of the method: as §3
Caudate-putamen [21] = assay: In vivo displacement of [3H]8-OH-DPAT from 5HT1A receptor in Sprague-Dawley rat lateral part of caudate putamen at 13.75 mg/kg, ip qd for 28 days by autoradiography relative to control; assay type: functional; settings: route intraperitoneal; summary of the method: as §1
[22] = Lipophilicity, log K of the compound in IAM-PC-DD2 HPLC column by UV method; assay type: physicochemical; settings: artificial membrane

## Clc1ccc2c(c1)N=C(N1CCNCC1)c1cccnc1O2
Caudate-putamen [1]
  inhibition in vivo at 13.75 mg/kg: 87%
[2]
  inhibition in vivo at 13.75 mg/kg: 90%
[3]
  inhibition in vivo at 13.75 mg/kg: 178%
Hippocampus [4]
  inhibition in vivo at 13.75 mg/kg: 95%
Hippocampus [5]
  inhibition in vivo at 13.75 mg/kg: 96%
[6]
  inhibition in vivo at 13.75 mg/kg: 95%
Hippocampus [7]
  inhibition in vivo at 13.75 mg/kg: 105%
[8]
  inhibition in vivo at 13.75 mg/kg: 103%
Caudate-putamen [9]
  inhibition in vivo at 13.75 mg/kg: 166%
Caudate-putamen [10]
  inhibition in vivo at 13.75 mg/kg: 132%
[11]
  inhibition: 141%
[12]
  inhibition: 137%
Caudate-putamen [13]
  inhibition in vivo at 13.75 mg/kg: 110%
[14]
  inhibition: 140%
[15]
  inhibition: 141%
[16]
  inhibition: 103%
Caudate-putamen [17]
  inhibition in vivo at 13.75 mg/kg: 152%
Hippocampus [18]
  inhibition in vivo at 13.75 mg/kg: 117%
[19]
  inhibition in vivo at 13.75 mg/kg: 96%
Caudate-putamen [20]
  inhibition in vivo at 13.75 mg/kg: 131%
Caudate-putamen [21]
  inhibition in vivo at 13.75 mg/kg: 95%
[22]
  log K: 2.68
